ChEMBL document CHEMBL1212832, “Antiprotozoal steroidal saponins from the marine sponge Pandaros acanthifolium” (J Nat Prod, 2010)
Active and inactive are the calls of the source. No cut-off for these calls is given here.

Columns and labels:
L6 = assay: Cytotoxicity against rat L6 cells after 72 hrs by Alamar blue assay; type: cell-based; conditions: l6, 72 h
Procedure, shortened: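 4 × 10^4 L6 cells per well in RPMI 1640 with 10% FBS and L-glutamine, exposed 72 h to seven 3-fold dilutions (90–0.12 µg/mL). Resazurin (Alamar Blue) added for 2 h, fluorescence read at ex 536/em 588 nm.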

[1] = Inhibition of Plasmodium falciparum recombinant FabI at 20 ug/mL by spectrophotometric analysis
Plasmodium falciparum = assay: Antimalarial activity against chloroquine and pyrimethamine-resistant Plasmodium falciparum K1 assessed as inhibition of [3H]hypoxanthine incorporation after 48 hrs by scintillation counting; type: functional, organism-based
Procedure, shortened: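 K1 strain (chloroquine- and pyrimethamine-resistant) cultured in RPMI 1640 with 5% Albumax II, 0.2% w/v glucose, 0.03% L-glutamine. Two-fold dilution series from DMSO stocks, final DMSO ≤0.25%. 48 h at 37 °C, then 0.1 µCi [3H]-hypoxanthine added and incubated 24 h more. Freeze-stopped at -80 °C, harvested onto glass fiber filters, scintillation counted. IC50 calculated. Chloroquine as standard.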

[2] = target: T1, Fatty acid synthase (Plasmodium falciparum) (UniProt Q965D7); assay: Inhibition of Plasmodium falciparum recombinant FabZ at 20 ug/mL by spectrophotometric analysis
T1 sequence (whole entry): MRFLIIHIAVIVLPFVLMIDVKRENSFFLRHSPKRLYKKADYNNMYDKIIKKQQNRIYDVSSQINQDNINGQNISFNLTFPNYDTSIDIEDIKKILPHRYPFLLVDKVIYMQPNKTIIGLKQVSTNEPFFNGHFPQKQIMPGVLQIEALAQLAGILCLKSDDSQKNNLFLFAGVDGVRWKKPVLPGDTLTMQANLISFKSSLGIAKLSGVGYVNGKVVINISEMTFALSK

Trypanosoma cruzi = assay: Trypanocidal activity against trypomastigote form of Trypanosoma cruzi Tulahuen infected in rat L6 cells after 96 hrs; type: functional, organism-based; conditions: L6, 96 h
Procedure, shortened: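 L6 cells seeded at 2000 per well in RPMI 1640 with 10% FBS, 2 mM L-glutamine; after 24 h, 5000 trypomastigotes of the LacZ-expressing C2C4 line added. After 48 h, medium replaced with seven 3-fold dilutions (90–0.12 µg/mL) for 96 h.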

[3] = tested on: Trypanosoma brucei rhodesiense; assay: Trypanocidal activity against Trypanosoma brucei rhodesiense STIB 900 after 72 hrs; type: functional, organism-based; conditions: STIB 900, 72 h
Procedure, shortened: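 Bloodstream forms (10^4 per well) in MEM with 25 mM HEPES, extra glucose, non-essential amino acids, 2-mercaptoethanol, pyruvate and 15% heat-inactivated horse serum; seven 3-fold dilutions from 90 to 0.12 µg/mL, 72 h at 37 °C, 5% CO2. Resazurin added for 2–4 h, fluorescence at ex 536/em 588 nm; melarsoprol as standard.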

Leishmania donovani [4] = assay: Antileishmanial activity against Leishmania donovani (MHOM/ET/67/L82) amastigotes after 72 hrs; type: functional, organism-based; conditions: MHOM/ET/67/L82, 72 h
Leishmania donovani [5] = assay: Ratio of miltefosine IC50 to compound IC50 for Leishmania donovani (MHOM/ET/67/L82) amastigotes
[6] = target: T2, 3-oxoacyl-acyl-carrier protein reductase (Plasmodium falciparum) (UniProt Q965D6); assay: Inhibition of Plasmodium falciparum recombinant FabG at 20 ug/mL by spectrophotometric analysis
T2 sequence (whole entry): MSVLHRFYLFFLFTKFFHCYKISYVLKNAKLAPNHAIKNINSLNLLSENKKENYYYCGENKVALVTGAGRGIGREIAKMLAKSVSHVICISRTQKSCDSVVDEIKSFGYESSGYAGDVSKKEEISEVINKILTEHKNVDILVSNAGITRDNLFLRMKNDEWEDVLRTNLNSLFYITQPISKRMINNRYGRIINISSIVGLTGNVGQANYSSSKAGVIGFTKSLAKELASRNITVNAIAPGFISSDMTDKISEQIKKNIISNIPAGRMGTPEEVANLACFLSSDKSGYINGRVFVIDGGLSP

## CC[C@@H](C(=O)C[C@@H](C)C1=C(O)C(=O)[C@@H]2C3=CC[C@H]4C[C@@H](O[C@@H]5O[C@H](C(=O)OC)[C@@H](O)[C@H](O[C@@H]6OC[C@@H](O)[C@H](O)[C@H]6O)[C@H]5O)CC[C@]4(C)[C@H]3CC[C@]12C)C(C)C [METHYL ESTER PANDAROSIDE G]
L6
  Activity: 0.22 µM
[1]
  Activity: inactive
Plasmodium falciparum
  IC50: 0.39 µM
[2]
  Activity: inactive
Trypanosoma cruzi
  IC50: 0.77 µM
[3]
  IC50: 0.038 µM
Leishmania donovani [4]
  IC50: 0.051 µM
Leishmania donovani [5]
  Ratio IC50: 10
[6]
  Activity: inactive

## CC[C@@H](C(=O)C[C@@H](C)C1=C(O)C(=O)[C@@H]2[C@@H]3CC[C@H]4C[C@@H](O[C@@H]5O[C@H](C(=O)O)[C@@H](O)[C@H](O[C@@H]6OC[C@@H](O)[C@H](O)[C@H]6O)[C@H]5O)CC[C@]4(C)[C@H]3CC[C@]12C)C(C)C [PANDAROSIDE H]
L6
  Activity: > 120 µM
[1]
  Activity: inactive
Plasmodium falciparum
  IC50: 22.8 µM
[2]
  Activity: inactive
Trypanosoma cruzi
  IC50: > 120 µM
[3]
  IC50: 68.4 µM
Leishmania donovani [4]
  IC50: 46.7 µM
[6]
  Activity: inactive

## CC[C@@H](C(=O)C[C@@H](C)C1=C(O)C(=O)[C@@H]2[C@@H]3CC[C@H]4C[C@@H](O[C@@H]5O[C@H](C(=O)O)[C@@H](O[C@H]6O[C@H](C)[C@@H](O)[C@H](O)[C@@H]6O)[C@H](O)[C@H]5O)CC[C@]4(C)[C@H]3CC[C@]12C)C(C)C [PANDAROSIDE I]
L6
  Activity: > 120 µM
[1]
  Activity: inactive
Plasmodium falciparum
  IC50: > 25 µM
[2]
  Activity: inactive
Trypanosoma cruzi
  IC50: 70.8 µM
[3]
  IC50: 19.2 µM
Leishmania donovani [4]
  IC50: 36 µM
[6]
  Activity: inactive
